# Reference: ChEMBL document CHEMBL3244396, “Synthesis and antileukemic activity of 5-substituted 2,3-dihydro-6,7-bis(hydroxymethyl)-1H-pyrrolizine diesters” (J Med Chem, 1977)
# Legend:
# Mus musculus [1] = assay: Toxicity in female BDF1 mouse allografted with mouse L1210 cells assessed as animal survival at 100 mg/kg, ip administered daily for 9 days as Klucel suspension starting 24 hrs after tumor inoculation measured on fifth day; format: organism-based; design: dose 100 mg/kg, route intraperitoneal; conditions: in vivo
# In short: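 Female BDF1 mice bearing ip ascitic L1210 inoculum got nine daily ip doses in a Klucel suspension, starting 24 h after tumor inoculation. Toxicity was scored as toxicity-day survivors out of the group, recorded on the fifth day. Animal weight difference (T − C) was also tabulated.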
# L1210 [2] = assay: Antileukemic activity against mouse L1210 cells allografted in female BDF1 mouse assessed as change in body weight at 100 mg/kg, ip administered daily for 9 days as Klucel suspension starting 24 hrs after tumor inoculation; format: functional; conditions: route intraperitoneal
# In short: (§1)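 Ascitic fluid carrying L1210 cells was inoculated ip. Compound was given ip as a Klucel (hydroxypropylcellulose) suspension in nine daily doses, starting 24 h after inoculation. Body-weight difference (treated minus control) was recorded on day 5. Survival was scored as %T/C of mean survival time.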
# Mus musculus [3] = assay: Toxicity in female CDF1 mouse allografted with mouse P388 cells assessed as animal survival at 50 mg/kg, ip administered daily for 9 days as Klucel suspension starting 24 hrs after tumor inoculation; format: organism-based; design: dose 50 mg/kg, route intraperitoneal; conditions: in vivo
# In short: (§2)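 P-388 leukemia ascitic fluid inoculated ip. Compound given ip as a suspension in Klucel (hydroxypropylcellulose), once daily for nine doses beginning 24 h post-inoculation. Acute toxicity assessed as toxicity-day survivors per group. Survival was followed up to 30 days, with 30-day survival counted as "cure". Follows NCI screening protocols.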
# P388 [4] = assay: Antitumor activity against mouse P388 cells allografted in female CDF1 mouse assessed as disease cures by measuring 30-days host survival at 200 mg/kg, ip administered daily for 9 days as Klucel suspension starting 24 hrs after tumor inoculation relative to control; format: functional; conditions: route intraperitoneal
# In short: (§3)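 P388 leukemia given as an ascitic fluid cell inoculum, ip, to mice of the strain and sex in each line. Nine daily ip doses were given in a Klucel (hydroxypropylcellulose) suspension, starting 24 h after inoculation. Read-out is median survival time as %T/C, with >125 taken as significant; a "cure" means 30-day survival.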
# L1210 [5] = assay: Antileukemic activity against mouse L1210 cells allografted in female BDF1 mouse assessed as change in body weight at 200 mg/kg, ip administered daily for 9 days as Klucel suspension starting 24 hrs after tumor inoculation; format: functional; conditions: route intraperitoneal; in short: as §1
# Mus musculus [6] = assay: Toxicity in female BDF1 mouse allografted with mouse L1210 cells assessed as animal survival at 200 mg/kg, ip administered daily for 9 days as Klucel suspension starting 24 hrs after tumor inoculation measured on fifth day; format: organism-based; design: dose 200 mg/kg, route intraperitoneal; conditions: in vivo
# In short: (§4)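 L1210 leukemia passaged as ascitic fluid and inoculated ip. Test agent given ip as a Klucel (hydroxypropylcellulose) suspension, nine daily doses starting 24 h after tumor inoculation. Acute toxicity read as toxicity-day survivors per group (out of 6), recorded on day 5. Animal weight difference T − C was also recorded. Follows NCI screening protocols.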
# L1210 [7] = assay: Antileukemic activity against mouse L1210 cells allografted in female BDF1 mouse assessed as host mean survival time at 100 mg/kg, ip administered daily for 9 days as Klucel suspension starting 24 hrs after tumor inoculation relative to control; format: functional; conditions: route intraperitoneal
# In short: (§5)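 L1210 leukemia given as an ascitic fluid cell inoculum, ip, to mice of the strain and sex in each line. Test material was given ip for nine daily doses starting 24 h after inoculation, in a Klucel (hydroxypropylcellulose) suspension. Read-out is mean survival time as %T/C versus controls, with >125 taken as significant.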
# Mus musculus [8] = assay: Toxicity in female BDF1 mouse allografted with mouse L1210 cells assessed as animal survival at 50 mg/kg, ip administered daily for 9 days as Klucel suspension starting 24 hrs after tumor inoculation measured on fifth day; format: organism-based; design: dose 50 mg/kg, route intraperitoneal; conditions: in vivo; in short: as §4
# P388 [9] = assay: Antitumor activity against mouse P388 cells allografted in female CDF1 mouse assessed as disease cures by measuring 30-days host survival at 50 mg/kg, ip administered daily for 9 days as Klucel suspension starting 24 hrs after tumor inoculation relative to control; format: functional; conditions: route intraperitoneal; in short: as §3
# [10] = Cytotoxicity against human 9KB cells treated as ethanol solution; format: functional; conditions: read-out: ED50 (the source's name)
# In short: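 Compound applied as an ethanol solution; activity read out as ED50 under the general screening protocol.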
# L1210 [11] = assay: Antileukemic activity against mouse L1210 cells allografted in female BDF1 mouse assessed as host mean survival time at 200 mg/kg, ip administered daily for 9 days as Klucel suspension starting 24 hrs after tumor inoculation relative to control; format: functional; conditions: route intraperitoneal; in short: as §5
# L1210 [12] = assay: Antileukemic activity against mouse L1210 cells allografted in female BDF1 mouse assessed as change in body weight at 50 mg/kg, ip administered daily for 9 days as Klucel suspension starting 24 hrs after tumor inoculation; format: functional; conditions: route intraperitoneal; in short: as §1
# Mus musculus [13] = assay: Toxicity in female CDF1 mouse allografted with mouse P388 cells assessed as animal survival at 100 mg/kg, ip administered daily for 9 days as Klucel suspension starting 24 hrs after tumor inoculation; format: organism-based; design: dose 100 mg/kg, route intraperitoneal; conditions: in vivo; in short: as §2
# L1210 [14] = assay: Antileukemic activity against mouse L1210 cells allografted in female BDF1 mouse assessed as host mean survival time at 50 mg/kg, ip administered daily for 9 days as Klucel suspension starting 24 hrs after tumor inoculation relative to control; format: functional; conditions: route intraperitoneal; in short: as §5
# P388 [15] = assay: Antitumor activity against mouse P388 cells allografted in female CDF1 mouse assessed as change in body weight at 50 mg/kg, ip administered daily for 9 days as Klucel suspension starting 24 hrs after tumor inoculation; format: functional; conditions: route intraperitoneal
# In short: (§6)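 Ascitic fluid carrying P388 cells was inoculated ip. Compound was given ip in nine daily doses, starting 24 h after inoculation, in Klucel (hydroxypropylcellulose) suspension or in saline with Tween-80. Body-weight difference (treated minus control) was recorded on day 5. Survival was scored as %T/C of median survival time, and 30-day survival counted as cure.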
# P388 [16] = assay: Antitumor activity against mouse P388 cells allografted in female CDF1 mouse assessed as disease cures by measuring 30-days host survival at 100 mg/kg, ip administered daily for 9 days as Klucel suspension starting 24 hrs after tumor inoculation relative to control; format: functional; conditions: route intraperitoneal; in short: as §3
# P388 [17] = assay: Antitumor activity against mouse P388 cells allografted in female CDF1 mouse assessed as change in body weight at 100 mg/kg, ip administered daily for 9 days as Klucel suspension starting 24 hrs after tumor inoculation; format: functional; conditions: route intraperitoneal; in short: as §6
# P388 [18] = assay: Antitumor activity against mouse P388 cells allografted in female CDF1 mouse assessed as change in body weight at 200 mg/kg, ip administered daily for 9 days as Klucel suspension starting 24 hrs after tumor inoculation; format: functional; conditions: route intraperitoneal; in short: as §6
# Mus musculus [19] = assay: Toxicity in female CDF1 mouse allografted with mouse P388 cells assessed as animal survival at 200 mg/kg, ip administered daily for 9 days as Klucel suspension starting 24 hrs after tumor inoculation; format: organism-based; design: dose 200 mg/kg, route intraperitoneal; conditions: in vivo; in short: as §2
SMILES,Activity (Mus musculus [1]),Activity (L1210 [2]) [g],Activity (Mus musculus [3]),T/C (P388 [4]) [%],Activity (L1210 [5]) [g],Activity (Mus musculus [6]),T/C (L1210 [7]) [%],Activity (Mus musculus [8]),T/C (P388 [9]) [%],EC50 [10] [µg/mL],T/C (L1210 [11]) [%],Activity (L1210 [12]) [g],Activity (Mus musculus [13]),T/C (L1210 [14]) [%],Activity (P388 [15]) [g],T/C (P388 [16]) [%],Activity (P388 [17]) [g],Activity (P388 [18]) [g],Activity (Mus musculus [19])
CNC(=O)OCc1c(COC(=O)NC)c(C(F)(F)F)n2c1CCC2,Non-toxic,-0.8,Non-toxic,82,-0.2,Non-toxic,100,Non-toxic,117,2.5,98,-0.1,Non-toxic,104,1.4,116,-0.4,-1.5,–
CC(=O)OCc1c(COC(C)=O)c(C(F)(F)F)n2c1CCC2,Non-toxic,-0.6,Non-toxic,104,-0.8,Non-toxic,100,Non-toxic,90,2.4,98,-1,Non-toxic,107,2.1,93,1.8,1.1,Non-toxic
CNC(=O)OCc1c(COC(=O)NC)c(-c2ccccc2)n2c1CCC2,Non-toxic,-1.5,Non-toxic,59,-3.1,Non-toxic,104,Non-toxic,124,22,110,-2.6,Non-toxic,104,-2.1,124,-1.8,-3.5,Non-toxic
